The record followed here is ChEMBL document CHEMBL1125253, “Allosteric modifiers of hemoglobin. 1. Design, synthesis, testing, and structure-allosteric activity relationship of novel hemoglobin oxygen affinity decreasing agents” (J Med Chem, 1991).

Several values for one entry are separate records, joined by “and”; a condition that tells them apart may be missing. Identical values can stand only once.

Assay [1] addresses T1, Hemoglobin HbA (Homo sapiens) (UniProt P69905+P68871). In words: Oxygen pressure in mmHg at which the […] hemoglobin solution (in presence of 10 mM compound) was 50% saturated with oxygen. Type of assay: protein-complex assay. The gist of the method:
(§1)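 Purified HbA from washed, lysed erythrocytes (DEAE-Sephacel, pH 8.4 Tris elution), exchanged into 50 mM HEPES pH 7.4. Stock Hb 5.4 mM mixed 1:1 with 20 mM compound in HEPES, giving final 2.7 mM Hb and 10 mM compound (about 4:1). Control is Hb mixed with buffer alone. Oxygen dissociation curves recorded on a Hem-O-Scan analyzer. P50 in mmHg at 50% saturation.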

Assay [2] has as its target T1, Hemoglobin HbA (Homo sapiens). In words: Oxygen pressure in mmHg at which the control hemoglobin solution (no compound) was 50% saturated with oxygen. Type of assay: protein-complex assay. The gist of the method:
as §1

A short description of assay [3]: Dose-response study in whole blood at a concentration of 0.5 mM. Type of assay: tissue-based. The gist of the method: (§2)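 Fresh heparinized whole blood mixed 1:1 with test compound in isosmotic 50 mM HEPES pH 7.4 containing 140 mM NaCl and 10 mM glucose. Hb after addition approximately 1.25 mM. Oxygen dissociation curves recorded on a Hem-O-Scan analyzer. P50 with compound divided by P50 of control.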

The nature of assay [4]: Dose-response study in whole blood at a concentration of 1.0 mM. Type of assay: tissue-based. The gist of the method: as §2
Assay [5] in a line: Dose-response study in whole blood at a concentration of 10.0 mM. Type of assay: tissue-based. The gist of the method: as §2
Assay [6] can be described thus: Dose-response study in whole blood at a concentration of 2.0 mM. Type of assay: tissue-based. The procedure, abridged: as §2
Assay [7] in a line: Dose-response study in whole blood at a concentration of 4.0 mM. Type of assay: tissue-based. The procedure, abridged: as §2

T1 sequence (P68871 2-147 partner limits assumed): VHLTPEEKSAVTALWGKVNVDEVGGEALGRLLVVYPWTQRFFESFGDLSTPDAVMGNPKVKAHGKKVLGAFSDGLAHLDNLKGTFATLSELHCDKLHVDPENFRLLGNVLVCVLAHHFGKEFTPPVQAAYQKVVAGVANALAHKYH
T1 sequence (P69905 2-142 limits assumed): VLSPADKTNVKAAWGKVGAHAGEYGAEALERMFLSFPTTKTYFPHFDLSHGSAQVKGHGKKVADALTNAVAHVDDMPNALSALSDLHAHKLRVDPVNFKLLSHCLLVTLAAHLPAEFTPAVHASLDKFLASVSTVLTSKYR

`CC(C)(Oc1ccc(CC(=O)Nc2ccc(C(F)(F)F)cc2)cc1)C(=O)O`: the P50d in assay [1] is 44 mmHg [middle of 4 runs]. Moreover, the P50c in assay [2] is 20 mmHg and 17.5 mmHg (2×) and 18 mmHg.

Take `CC(C)(Oc1ccc(NC(=O)Nc2cc(Cl)cc(Cl)c2)cc1)C(=O)O`: the P50d in assay [1] is 44 mmHg and 65 mmHg and 63 mmHg. In addition, the P50c in assay [2] is 11.8 mmHg and 18 mmHg (2×). Moreover, the P50d/P50c was found to be 0.96 in assay [3]; 1.15 in assay [4]; 2.25 in assay [5]; 1.7 in assay [6]; 1.84 in assay [7].

In the case of `CC(C)(Oc1ccc(CNC(=O)c2ccc(Cl)cc2)cc1)C(=O)O`, the P50d in assay [1] was 48 mmHg (2×) and 49 mmHg. In assay [2], the P50c is 19 mmHg (2×) and 18 mmHg.

Take `CC(C)(Oc1ccc(CNC(=O)c2ccccc2Cl)cc1)C(=O)O`: the P50d in assay [1] is 28 mmHg. The same compound registered a P50c in assay [2] of 19 mmHg.

As to `CC(C)(Oc1ccc(CC(=O)Nc2cc(Cl)c(Cl)c(Cl)c2)cc1)C(=O)O`, the P50d in assay [1] is 37 mmHg and 60 mmHg and 63 mmHg. The P50c in assay [2] is 12 mmHg and 19 mmHg (2×).

For the compound `CC(C)(Oc1ccc(CC(=O)Nc2ccccc2)cc1)C(=O)O`, the P50d in assay [1] is 63 mmHg and 54 mmHg. Besides, the P50c in assay [2] is 20.5 mmHg and 19 mmHg.

For `CC(C)(Oc1ccc(NC(=O)Cc2ccc(Cl)cc2)cc1)C(=O)O`, the P50d in assay [1] was 44 mmHg [middle of 5 runs]. The P50c in assay [2] was 19 mmHg (4×) and 21 mmHg.

In the case of `Cc1cc(C)cc(NC(=O)Cc2ccc(OC(C)(C)C(=O)O)cc2)c1`, in assay [1], the P50d was 75.5 mmHg and 76.5 mmHg and 78 mmHg. In assay [2], the P50c was 19 mmHg and 19.2 mmHg (2×). Further, the P50d/P50c is 1.07 in assay [3]; 1.53 in assay [4]; 3 in assay [5]; 1.93 in assay [6]; 2.61 in assay [7].

For `CC(C)(Oc1ccc(NC(=O)Cc2ccccc2)cc1)C(=O)O`, the P50d in assay [1] stood at 35 mmHg. Moreover, in assay [2], the P50c is 19.5 mmHg.

Consider `CC(C)(Oc1ccc(CNC(=O)c2cc(Cl)c(Cl)c(Cl)c2)cc1)C(=O)O`, for which the P50c in assay [2] is 19 mmHg (2×) and 11.5 mmHg.

`CC(C)(Oc1ccc(CCNC(=O)c2ccccc2)cc1)C(=O)O`: the P50d in assay [1] was determined as 32 mmHg. Besides, the P50c in assay [2] stood at 18 mmHg.

On to `CC(C)(Oc1ccc(NC(=O)Nc2ccc(Cl)c(Cl)c2)cc1)C(=O)O`, for which the P50d in assay [1] is 32 mmHg. In addition, in assay [2], the P50c turned out to be 18 mmHg.

Regarding `CC(C)(Oc1ccc(CNC(=O)c2ccc(Cl)c(Cl)c2)cc1)C(=O)O`, the P50d in assay [1] was 38.5 mmHg and 40 mmHg. Moreover, in assay [2], the P50c is 19 mmHg and 18 mmHg.

Turning to `CC(C)c1ccc(NC(=O)Cc2ccc(OC(C)(C)C(=O)O)cc2)cc1`, in assay [1], the P50d was 57 mmHg and 56.5 mmHg and 57.8 mmHg. Besides, the P50c in assay [2] was 19.5 mmHg and 19 mmHg (2×).

With `Cc1ccc(NC(=O)Cc2ccc(OC(C)(C)C(=O)O)cc2)cc1`, the P50d in assay [1] was 40 mmHg and 41 mmHg. Also, the P50c in assay [2] amounted to 15 mmHg.

For the compound `CC(C)(Oc1ccc(CC(=O)Nc2c(Cl)cccc2Cl)cc1)C(=O)O`, the P50d in assay [1] is 34 mmHg and 35 mmHg. In assay [2], the P50c was 18 mmHg.

With `CC(C)(Oc1ccc(CNC(=O)c2cccc(Cl)c2)cc1)C(=O)O`, the P50d in assay [1] amounted to 37 mmHg. For the same compound, the P50c in assay [2] is 18 mmHg and 19 mmHg.

Regarding `CC(C)(Oc1ccc(NC(=O)Nc2cc(Cl)c(Cl)c(Cl)c2)cc1)C(=O)O`, the P50d in assay [1] is 48 mmHg and 35 mmHg and 36 mmHg. Moreover, in assay [2], the P50c is 18 mmHg and 14 mmHg (2×).

Take `CC(C)(Oc1ccc(CC(=O)Nc2ccc(F)cc2)cc1)C(=O)O`: the P50d in assay [1] was 52 mmHg and 44 mmHg. The P50c in assay [2] is 20 mmHg and 17.5 mmHg.

As to `CC(C)(Oc1ccc(CC(=O)Nc2ccc(Cl)c(Cl)c2)cc1)C(=O)O`, the P50d in assay [1] amounted to 65 mmHg. In addition, in assay [2], the P50c was 18.2 mmHg and 18 mmHg.

As for `CC(C)(Oc1ccc(CC(=O)Nc2cc(Cl)cc(Cl)c2)cc1)C(=O)O`, in assay [1], the P50d is 47 mmHg [middle of 5 runs]. For the same compound, the P50c in assay [2] is 10.3 mmHg and 11 mmHg (2×) and 19.2 mmHg (2×). Also, the P50d/P50c was determined as 1.09 in assay [3]; 1.52 in assay [4]; 2.93 in assay [5]; 2 in assay [6]; 2.72 in assay [7].

In the case of `CC(C)(Oc1ccc(CCNC(=O)c2ccc(Cl)cc2)cc1)C(=O)O`, the P50d in assay [1] is 31 mmHg [middle of 4 runs]. For the same compound, the P50c in assay [2] was 18 mmHg and 17 mmHg (2×) and 18.5 mmHg.

In the case of `CC(C)(Oc1ccc(CC(=O)Nc2ccc(Cl)cc2)cc1)C(=O)O`, the P50d in assay [1] is 52 mmHg [middle of 4 runs]. Also, the P50c in assay [2] was 15.5 mmHg and 19 mmHg and 18.5 mmHg (2×).

With `CC(C)(Oc1ccc(CNC(=O)c2ccccc2)cc1)C(=O)O`, the P50d in assay [1] is 35 mmHg and 35.5 mmHg. Besides, the P50c in assay [2] is 18 mmHg and 19 mmHg.

On to `CC(C)(Oc1ccc(CNC(=O)c2cc(Cl)cc(Cl)c2)cc1)C(=O)O`, for which the P50d in assay [1] was 48.5 mmHg and 47 mmHg and 46 mmHg. The compound further yielded a P50c in assay [2] of 19 mmHg.
